Laboratory results taken from ChEMBL document CHEMBL3259690, “Synthesis, structure-activity relationships, and biological studies of chromenochalcones as potential antileishmanial agents” (J Med Chem, 2014).

What was measured:
[1] = test system: J774.A1; assay: Increase in TNF-alpha production in mouse J774A1 cells infected with Leishmania donovani at IC50 concentration after 24 hrs by sandwich ELISA relative to control; format: functional
Outline: (§1)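 J774A.1 macrophages (1 × 10⁶) infected with Leishmania at 1:10, treated in 6-well plates at the compound's IC₅₀ concentration, 37 °C, CO₂. Supernatants from normal, infected-untreated and infected-treated cells collected after 24 h. IL-12, TNF-α, IL-10 and TGF-β measured by sandwich ELISA at 450 nm, in pg/mL. Two independent experiments in duplicate, mean ± SD; Student's t test against infected control.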

[2] = test system: Leishmania donovani; assay: Induction of early apoptosis in Leishmania donovani MHOM/IN/80/Dd8 promastigotes at 0.78 uM after 72 hrs by Annexin V-FITC/propidium iodide staining based flow cytometry (reference value: 13.70%); format: functional
[3] = test system: J774.A1; assay: Decrease in IL-10 production in mouse J774A1 cells infected with Leishmania donovani at IC50 concentration after 24 hrs by sandwich ELISA relative to control; format: functional; outline: as §1
[4] = target: Albumin (Bos taurus, UniProt P02769); assay: Binding affinity to bovine serum albumin at 1 mmol/L by fluorescence spectrophotometer analysis; format: ADME; conditions: cattle, isolated protein, 1000 µM
Albumin, sequence (P02769 whole entry): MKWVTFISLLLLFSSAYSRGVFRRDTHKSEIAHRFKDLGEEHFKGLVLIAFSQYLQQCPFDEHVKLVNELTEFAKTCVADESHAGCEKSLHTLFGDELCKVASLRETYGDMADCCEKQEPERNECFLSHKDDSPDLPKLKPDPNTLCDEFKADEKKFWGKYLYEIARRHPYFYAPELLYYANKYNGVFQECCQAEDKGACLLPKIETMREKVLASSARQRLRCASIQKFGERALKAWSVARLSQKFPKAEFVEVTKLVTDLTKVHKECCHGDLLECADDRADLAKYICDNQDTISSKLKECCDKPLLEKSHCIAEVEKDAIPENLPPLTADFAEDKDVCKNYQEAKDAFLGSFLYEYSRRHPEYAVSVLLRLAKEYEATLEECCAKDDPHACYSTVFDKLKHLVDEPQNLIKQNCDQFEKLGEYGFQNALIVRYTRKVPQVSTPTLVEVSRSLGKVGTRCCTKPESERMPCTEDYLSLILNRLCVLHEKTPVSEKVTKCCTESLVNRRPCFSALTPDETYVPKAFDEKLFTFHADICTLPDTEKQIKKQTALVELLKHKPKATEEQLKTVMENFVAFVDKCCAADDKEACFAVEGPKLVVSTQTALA
Outline: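 BSA at 1.00 × 10⁻⁵ mol/L in 0.10 M Tris-HCl, pH 7.4, titrated with successive additions of 1.00 × 10⁻³ mol/L compound stock. Excitation at 280 nm, emission recorded 300−450 nm. Quenching analysed by Stern–Volmer and modified Stern–Volmer equations (τ₀ = 10⁻⁸ s).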

[5] = Cmax in Syrian golden hamster at 100 mg/kg, po administered via gavage as single dose by HPLC-UV analysis; format: ADME, organism-based, Mesocricetus auratus; design: dose 100 mg/kg, route oral; conditions: in vivo
Outline: (§2)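 Male Syrian golden hamsters (100 ± 15 g) given a single oral dose of 100 mg/kg. Plasma stored at −70 °C and assayed by HPLC-UV. Concentration–time profiles analysed non-compartmentally; values mean ± SD.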

[6] = Terminal half life in Syrian golden hamster at 100 mg/kg, po administered via gavage as single dose by HPLC-UV analysis; format: ADME, organism-based, Mesocricetus auratus; design: dose 100 mg/kg, route oral; conditions: in vivo, read-out: beta t1/2 (converted); outline: as §2
[7] = test system: Leishmania donovani; assay: Induction of apoptosis in Leishmania donovani MHOM/IN/80/Dd8 promastigotes assessed as drop in mitochondrial membrane potential at 0.78 uM after 48 hrs by JC-1 dye based flow cytometry (reference value: 5.87%); format: functional
[8] = test system: Leishmania donovani; assay: Antileishmanial activity against Leishmania donovani MHOM/IN/80/Dd8 amastigotes infected in syrian golden hamster assessed as decrease in parasite count in spleen at 50 mg/kg/day, po for 5 days measured on day 28 after last dose administration by giemsa staining; format: functional; conditions: MHOM/IN/80/Dd8, Spleen
Outline: (§3)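 Golden hamsters of either sex infected intracardially with 1 × 10⁷ L. donovani Dd8 amastigotes. After 15−20 days, pretreatment spleen biopsy; animals with +1 grade infection (5−10 amastigotes/100 spleen cell nuclei) used, 5−6 per compound. Aqueous suspensions dosed IP or PO for 5−10 consecutive days starting 2 days after biopsy. Splenic biopsies on day 7 and 28 after last dose, Giemsa counts; PI = 100 − [(ANAT×100)/(INAT×TIUC)].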

[9] = Selectivity index, ratio of CC50 for African green monkey Vero cells to IC50 for Leishmania donovani MHOM/IN/80/Dd8 intracellular amastigote form expressing luciferase gene infected in mouse J774A1 cells; format: functional, J774.A1
Outline: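 Ratio of CC₅₀ in Vero cells (72 h MTT) to IC₅₀ against luciferase-expressing amastigotes in J774A.1 macrophages (72 h luminescence).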

[10] = Apparent oral clearance in Syrian golden hamster at 100 mg/kg, po administered via gavage as single dose by HPLC-UV analysis; format: ADME, organism-based, Mesocricetus auratus; design: dose 100 mg/kg, route oral; conditions: in vivo; outline: as §2
[11] = Half life in syrian golden hamster liver S9 fraction at 10 uM in presence of NADPH; format: ADME, subcellular, Mesocricetus auratus
Outline: (§4)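 Hamster liver S9 (2 mg/mL protein), 50 mM Tris, 20 mM MgCl₂, 2 mM NADPH preincubated 10 min, then compound added at 10 μM final (1% organic) at 37 °C in triplicate. Sampled 0−60 min; no-NADPH control sampled at 0, 15, 30 and 60 min. Quenched with ice-cold methanol, extracted by LLE. Data as % parent remaining versus 0 min; testosterone as positive control.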

[12] = test system: Leishmania donovani; assay: Antileishmanial activity against Leishmania donovani MHOM/IN/80/Dd8 amastigotes infected in syrian golden hamster assessed as decrease in parasite count in spleen at 100 mg/kg/day, po for 5 days measured on day 28 after last dose administration by giemsa staining; format: functional; conditions: MHOM/IN/80/Dd8, Spleen; outline: as §3
[13] = test system: Leishmania donovani; assay: Induction of apoptosis in Leishmania donovani MHOM/IN/80/Dd8 promastigotes assessed as drop in mitochondrial membrane potential at 0.78 uM after 24 hrs by JC-1 dye based flow cytometry (reference value: 5.87%); format: functional
[14] = test system: Leishmania donovani; assay: Induction of early apoptosis in Leishmania donovani MHOM/IN/80/Dd8 promastigotes at 0.78 uM after 24 hrs by Annexin V-FITC/propidium iodide staining based flow cytometry (reference value: 13.70%); format: functional
[15] = test system: Leishmania donovani; assay: Induction of early apoptosis in Leishmania donovani MHOM/IN/80/Dd8 promastigotes at 0.78 uM after 6 hrs by Annexin V-FITC/propidium iodide staining based flow cytometry (reference value: 13.70%); format: functional
[16] = Apparent oral volume of distribution in Syrian golden hamster at 100 mg/kg, po administered via gavage as single dose by HPLC-UV analysis; format: ADME, organism-based, Mesocricetus auratus; design: dose 100 mg/kg, route oral; conditions: in vivo; outline: as §2
[17] = test system: J774.A1; assay: Increase in IL-12 production in mouse J774A1 cells infected with Leishmania donovani at IC50 concentration after 24 hrs by sandwich ELISA relative to control; format: functional; outline: as §1
[18] = test system: Leishmania donovani; assay: Induction of apoptosis in Leishmania donovani MHOM/IN/80/Dd8 promastigotes assessed as drop in mitochondrial membrane potential at 0.78 uM after 6 hrs by JC-1 dye based flow cytometry (reference value: 5.87%); format: functional
[19] = In vitro metabolic stability in syrian golden hamster liver S9 fraction at 10 uM in absence of NADPH; format: ADME, Mesocricetus auratus; conditions: s9, 10 µM; outline: as §4
[20] = test system: Leishmania donovani; assay: Induction of early apoptosis in Leishmania donovani MHOM/IN/80/Dd8 promastigotes at 0.78 uM after 48 hrs by Annexin V-FITC/propidium iodide staining based flow cytometry (reference value: 13.70%); format: functional
[21] = AUC (0 to infinity) in Syrian golden hamster at 100 mg/kg, po administered via gavage as single dose by HPLC-UV analysis; format: ADME, organism-based, Mesocricetus auratus; design: time infinity, dose 100 mg/kg, route oral; conditions: plasma
[22] = test system: J774.A1; assay: Induction of nitric oxide production in mouse J774A1 cells infected with Leishmania donovani after 24 hrs by Griess reagent based spectrophotometric analysis relative to control; format: functional
Outline: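 Infected J774A.1 macrophages (1 × 10⁶/mL) incubated with compound for 24 h; LPS 10 μg/mL as stimulant. Supernatant mixed 1:1 with Griess reagent at room temperature, absorbance at 540 nm, nitrite reported in μM. Normal, infected-untreated and infected-treated cells compared. Two independent experiments, mean ± SD; Student's t test against infected control.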

[23] = test system: Leishmania donovani; assay: Induction of early apoptosis in Leishmania donovani MHOM/IN/80/Dd8 promastigotes at 0.78 uM after 12 hrs by Annexin V-FITC/propidium iodide staining based flow cytometry (reference value: 13.70%); format: functional

CC(C)=CCCC1(C)C=Cc2c(ccc(C(=O)/C=C/c3cccnc3)c2O)O1 (centres undefined)
fold change (FC) [1]: 11.6 | Activity [2]: 66.14% | fold change (FC) [3]: 7.11 | KSV [4]: 2.7 ×10⁵ L/mol | Kq [4]: 2.7 ×10¹³ L/mol/s | Cmax [5]: 820 ng/mL | half-life [6]: 7.4 h | Activity [7]: 61.67% | inhibition in vivo at 50 mg/kg/day [8]: 55.4% | Ratio CC50/IC50 [9]: 7.5 | CL/F [10]: 464 mL/min/kg | half-life at 10 µM [11]: 0.63 h | inhibition in vivo at 100 mg/kg/day [12]: 84.5% | Activity [13]: 31.88% | Activity [14]: 30.79% | Activity [15]: 27.04% | Vd/F [16]: 392 L/kg | fold change (FC) [17]: 16 | Activity [18]: 10.47% | Stability [19]: Stable | Activity [20]: 37.62% | AUC(0-inf) [21]: 3700 ng·h/mL | fold change (FC) [22]: 6.3 | Activity [23]: 28.93%
